# Experimental data published in ChEMBL document CHEMBL4513216, “Probing the Open Global Health Chemical Diversity Library for Multistage-Active Starting Points for Next-Generation Antimalarials” (ACS Infect Dis, 2020).
# Assay: Toxicity liver stage against HepG2, at 10uM
# Assay type: cell-based
# Design: test concentration 10 uM, cell line HepG2-A16-CD81EGFP
# Details: human, HepG2-A16-CD81EGFP cells; read-out: INHIBITION
# Outline: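 Uninfected HepG2-A16-CD81EGFP cells, 3 × 10^3 per well, 1536-well, plated on prespotted compound at 10 μM final, parasite-free screening media added to match infected plates; puromycin 10 μM positive, DMSO 0.5% negative; run in parallel with 48 h PbLuc assay at 37 °C, 5% CO2; viability by CellTiter-Glo luminescence, normalized to controls.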
row,Structure (SMILES),cytotoxicity at 10 µM [%]
1,OC1CCN(Cc2ccc(CNc3ncc(Cl)cc3F)cc2)CC1,9.96
2,CCOc1ccc(Cc2c(O)nc(SC)n(-c3ccccc3)c2=O)cc1,4.04
3,CCN(C)C(=O)CN1CCC(c2cc(N3CCOCC3)nc(C)n2)CC1,-2.02
4,CS(=O)(=O)CCC(=O)NC(c1ccc(F)cc1)C(F)(F)F (stereo unspecified),-4.44
5,O=C(COc1ccccc1O)N1CCOC(C(F)(F)F)C1 (stereo unspecified),-2.3
6,O=C(CCN1CCN(c2ccc3nncn3n2)CC1)N1CCCCC1,-6.73
7,CO[C@H]1CCN(S(=O)(=O)c2cn(C)cn2)[C@H]1Cc1ccncc1,9.43
8,O=C(c1cccnc1)N1CC(S(=O)(=O)c2ccc(Cl)cc2)C1,-0.649
9,CC1CCCN(C(=O)c2nnn(-c3ccc(C(F)(F)F)cc3)n2)C1 (stereo unspecified),-3.43
10,CC(C)CC(C)NC1CCN(c2ccc(-c3cscn3)cc2)CC1 (stereo unspecified),-50.6
11,Cc1ccc(S(=O)(=O)N2CCN(CCCO)CC2)s1,-9.12
12,CN(C)C(=O)NCc1nnn2c1CN(CC1CCOCC1)CCC2,-128
13,O=S(=O)(NCCn1ccc(-c2cccs2)n1)C1CC1,-0.297
14,C[C@@H]1CN(Cc2cc(C(F)(F)F)ccc2F)CC[C@@]1(O)C1CC1,6
15,O=C(NC(c1ccccc1)c1cccnc1)C1CC1 (stereo unspecified),2.99
16,Cc1cc(C)n(CC(C)Nc2nc(C)nc3c2CCNC3)n1 (stereo unspecified),2.51
17,NC(=O)COc1ccc(C(=O)N2CCCC(n3ccnc3)C2)cc1 (stereo unspecified),-13
18,CCc1cccc(OCC(=O)NC(C)c2nnc3n2CCC3)c1 (stereo unspecified),-3.78
19,CC(C#N)CN(C)Cc1nc2c(cnn2C)c(=O)[nH]1 (stereo unspecified),-6.45
20,CS(=O)(=O)NC1CCCN(Cc2ccc(OCc3ccccn3)cc2)C1 (stereo unspecified),1.8
21,CSC(C)C(=O)N1CCCN(Cc2cnn(C(C)C)c2)CC1 (stereo unspecified),-6.29

row,Structure (SMILES),cytotoxicity at 10 µM [%]
1,CC1CCCN(Cc2c(C3CC3)[nH]c3ncccc23)C1 (stereo unspecified),-34.1
2,O=c1c2cc3c(cc2nnn1Cc1ccccc1Cl)OCCO3,9.32
3,CNC(=O)C(NC(=O)c1c(C)noc1C)c1ccc(F)c(F)c1 (stereo unspecified),-18.3
4,CCc1c(C(=O)O)nnn1-c1ccc(C)cc1C,-5.11
5,COc1ccc(C[C@H]2CN(Cc3ccoc3)CC[C@H]2OC)cc1,8.44
6,CN(C(=O)OC(C)(C)C)C1CCN(C(=O)c2ccc(Cl)o2)C1 (stereo unspecified),-42.5
7,CC(C)NC(=O)CN(C)C1CCN(c2ccc(C#N)cn2)CC1,-16.1
8,CN(C)Cc1nnc(C(=O)N(C)Cc2ccc(C(F)(F)F)cc2)o1,-6.72
9,CN1CCN([C@@H]2CCN(C(N)=O)[C@H]2Cc2ccccc2)CC1,2.41
10,CCOC(=O)C1CCN(CCCc2nnnn2-c2ccccc2)CC1,0.462
11,O=c1[nH]c2nc(N3CCSCC3)ncc2c(=O)n1-c1ccc(F)cc1,9.82
12,Cc1cccc(N2CCN(CCC(=O)NCc3ccc(C)s3)CC2)c1,-0.432
13,CC1(C)CN(c2cc(C3CC3)ncn2)C[C@]1(C)O,1.4
14,CC(=O)c1cn(CCC(=O)N[C@@H](CC(C)C)C(=O)O)c2ccccc12,2.1
15,Cc1ccc(F)cc1S(=O)(=O)N(C)CC(N)=O,-12.6
16,CN(C)CC(=O)N1CCC2(CC1)COCCN(Cc1ccncc1)C2,-80.8
17,O=C(c1ccc[nH]1)N1Cc2nccn2CC(Cn2ncccc2=O)C1 (stereo unspecified),3.66
18,CC1CCN(C(=O)c2cnc3cc(C(=O)N(C)C)n(C)c3c2)CC1,6.14
19,CC(C)N1CCN(C)C2(CCN(C(=O)c3ccnnc3)CC2)C1=O,8.64
20,O=C(NCC1CCCN(Cc2cccc3nonc23)C1)c1ccc[nH]1 (stereo unspecified),-42.2
21,O=C(c1ccc2c(c1)[nH]c(=O)n2C1CCCC1)N1CCSCC1,-42.3

row,Structure (SMILES),cytotoxicity at 10 µM [%]
1,CC(C)NC(=O)C1CN(C(=O)Cc2cccc(F)c2)CC12CCOCC2 (stereo unspecified),4.58
2,CC(C)(C)C(=O)N1CCC(COCc2ccccc2)C1 (stereo unspecified),12.8
3,COc1cc(CN2CC[C@@H](N3CCCCCC3)[C@H](O)C2)cc(Cl)c1OC,-1.47
4,CCC(C)(C)NC(=O)C[S+]([O-])Cc1csc(C2CCCC2)n1 (stereo unspecified),-41.3
5,N[C@@H](Cc1c[nH]cn1)C(=O)N1CCC(Oc2ccc(F)cc2)CC1,0.828
6,CN(CC(=O)N1CCc2[nH]c3ccc(F)cc3c2C1)CC1OCCO1,6.19
7,COc1ncccc1CNC(=O)Nc1ccc(N(C)C)nc1,-4.38
8,CN(C)C(=O)N1C[C@H]2CCC[C@@]2(COc2ccccn2)C1,3.24
9,Cc1cnn(C2CN(Cc3nc(C(C)(C)C)no3)C2)c1,-7.28
10,COc1ccc(OCCNCc2c(C)nn(C)c2N(C)C)cc1,-6.63
11,CN(C)C(=O)CN1CCCCC1c1nc(N)ncc1-c1ccc(Cl)cc1 (stereo unspecified),-14.9
12,CCOc1ccccc1N(C)Cc1nccn1C,-3.83
13,CCCN1CCN(C(=O)C(C)n2cc(Br)cn2)CC1 (stereo unspecified),-18.8
14,NC(=O)CN1CC2(CCC1=O)CCN(Cc1cc(F)ccc1Cl)CC2,18.6
15,CNc1nc(C2CCCN(C(=O)C3CCCCC3)C2)nc2c1CNCC2 (stereo unspecified),-1.85
16,CCN(CC)C(CNCc1cc(F)cc(F)c1)c1ccco1 (stereo unspecified),5.44
17,CCCC(NC(=O)c1cc(C2CC2)[nH]n1)c1nnc2ccccn12 (stereo unspecified),0.11
18,Cc1cc(NC(=O)NCC2(O)CCCC2)ccn1,-6.36
19,CC(C)c1nc(C2CCCN2c2cnc3ccccc3n2)no1 (stereo unspecified),-3.13
20,Cc1ccc2nc(-c3nc4c([nH]3)CC(C)(C)CNC4=O)cn2c1,5.31
21,O=C1NCCN1C1CCN(c2ccnc(-c3ccccc3)n2)CC1,36.2

row,Structure (SMILES),cytotoxicity at 10 µM [%]
1,COc1ccc(C(C)Nc2ncnc3c2NC(=O)CN3)cc1 (stereo unspecified),7.83
2,CN1CCN([C@@H]2CCN(C3CCOC3)[C@H]2Cc2cnn(C)c2)CC1 (stereo partly specified),6.28
3,Cn1ncc2c(NC3CCCN(C(=O)C4CC4)C3)nc(C(C)(C)C)nc21 (stereo unspecified),12
4,COc1nccnc1N1CCC(C(=O)O)(n2ccc(C(C)(C)C)n2)CC1,-4.05
5,CCN(Cc1cn(CC2CCNCC2)nn1)CC1CCCO1 (stereo unspecified),-1.77
6,FC(F)(F)c1ccc(-c2c[nH]c([C@@H]3COCCN3)n2)cc1,1.05
7,COc1cccc(CC2CN(C(=O)c3ccnn3C)CCO2)c1 (stereo unspecified),0.769
8,O=C(NCCCNC(=O)c1cccc(O)c1)Nc1ccc(Cl)cc1,-3.79
9,CCC(=O)N1CCC(NCc2cc(C(F)(F)F)ccc2Cl)C1 (stereo unspecified),-4.04
10,Cc1nn(C)c2c(=O)n(C(C)C)c(NCCc3ccccc3)nc12,65.3
11,CC(C(=O)O)N1CCc2onc(-c3ccc(F)c(F)c3)c2C1 (stereo unspecified),14.9
12,O=C(CC(F)(F)F)N1CCCC(c2nccn2Cc2ccncc2)C1 (stereo unspecified),3.22
13,c1cc(-c2nnc([C@H]3CCN(C4CCCCC4)C3)o2)ccn1,-102
14,COc1cccc(-c2n[nH]cc2C(=O)NC(C)c2nc(C(C)C)no2)c1 (stereo unspecified),-2.75
15,CCc1n[nH]c(C2CN(Cc3csc(C4CCCC4)n3)CCO2)n1 (stereo unspecified),-14.6
16,CCCn1ncc(-c2ccnc(NC3CCSC3)n2)c1C (stereo unspecified),2.65
17,CCOc1ccc(CC(=O)N(CCC(=O)OC)CC2CCCO2)cc1 (stereo unspecified),5.04
18,CC(C)(C)c1cc(C(=O)NCCn2nc3ccccn3c2=O)[nH]n1,-29.5
